Consider five compounds from ChEMBL document CHEMBL2177081, “Orally active metabotropic glutamate subtype 2 receptor positive allosteric modulators: structure-activity relationships and assessment in a rat model of nicotine dependence” (J Med Chem, 2012).

The term Cmax denotes the maximum level reached in the sampled fluid or tissue. As a reminder, the Tmax is the time at which the peak concentration occurs.

Each structure is given as a SMILES string.

For series [1], the system named is Rattus norvegicus. Kind of series: Cmax in rat at 10 mg/kg, po. It is filed as ADME, organism-based. Details: dose 10 mg/kg, route oral. The note with it: in vivo. A digest of the protocol: (§1)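 Sodium salts were given to rats by oral dose at 10 mg/kg in sterile water, with n = 3 or 5 animals per compound. Plasma concentration was measured over time to give Cmax, Tmax, terminal half-life and oral bioavailability (F). Brain and plasma were taken at or near Tmax.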

For series [2], the system named is Rattus norvegicus. Kind of series: Tmax in rat at 10 mg/kg, po. It is filed as ADME, organism-based. The arrangement: dose 10 mg/kg, route oral. As to conditions: in vivo.
In series [3] the test system is Rattus norvegicus. Kind of series: Volume of distribution in rat at 10 mg/kg, ip. As to conditions: in vivo. It is filed as ADME, organism-based. Details: dose 10 mg/kg, route intraperitoneal. A digest of the protocol:
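Intraperitoneal dose of 10 mg/kg in rats, given as sodium salt in sterile water; plasma PK parameters including volume of distribution.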

Series [4] concerns Rattus norvegicus. Kind of series: AUC (0 to t) in rat at 10 mg/kg, ip. It is filed as ADME, organism-based, Plasma. The note with it: in vivo. The arrangement: dose 10 mg/kg, route intraperitoneal.
For series [5], the system named is Rattus norvegicus. Kind of series: (§2) Cmax in rat at 10 mg/kg, ip. It is filed as ADME, organism-based. The arrangement: dose 10 mg/kg, route intraperitoneal. The note with it: in vivo. An outline of the steps: (§3)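 Intraperitoneal dosing in rats at 10 mg/kg, sodium salt form, sterile water vehicle. Cmax is the maximum compound concentration detected in plasma, and terminal half-life was derived from the plasma profile.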

Series [6] relates to Rattus norvegicus. Kind of series: AUC (0 to t) in rat at 10 mg/kg, po. As to conditions: in vivo. Details: dose 10 mg/kg, route oral. It is filed as ADME, organism-based, Plasma. An outline of the steps: (§4)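 Sodium salt given orally at 10 mg/kg in sterile water to rats, n = 3 (n = 5 for one compound). Plasma was sampled over time for Cmax, Tmax, AUC(0–t), t1/2 and oral bioavailability. Brain and plasma were harvested at or near Tmax to measure levels and the brain:plasma ratio.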

Series [7] concerns Rattus norvegicus. Kind of series: Volume of distribution in rat at 10 mg/kg, po. It is filed as ADME, organism-based. The arrangement: dose 10 mg/kg, route oral. The note with it: in vivo. A digest of the protocol:
(§5)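 Rats dosed orally at 10 mg/kg as sodium salts in sterile water, n = 3 (n = 5 for one compound). Plasma sampled for PK parameters; brain and plasma harvested at or near Tmax for levels and brain:plasma ratio.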

The test system of a further series is Brain. Kind of series: Drug level in rat brain at 10 mg/kg, po. It is filed as ADME, organism-based. Details: dose 10 mg/kg, route oral. The note with it: in vivo, read-out: Drug uptake. A digest of the protocol:
as §4

The subject of series [8] is Rattus norvegicus. Kind of series: Oral bioavailability in rat at 10 mg/kg. It is filed as ADME, organism-based. As to conditions: in vivo. A digest of the protocol:
as §1

Series [9] has as its system Rattus norvegicus. Kind of series: Volume of distribution in rat at 2 mg/kg, iv. It is filed as ADME, organism-based. Details: dose 2 mg/kg, route intravenous. As to conditions: in vivo. An outline of the steps:
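Intravenous dose of 2 mg/kg in rats, given as sodium salt in sterile water; plasma PK parameters including volume of distribution.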

Series [10] relates to Rattus norvegicus. Kind of series: Ratio of drug level in brain to plasma in rat at 10 mg/kg, po.
Another series deals with Plasma. Kind of series: Plasma concentration in rat at 10 mg/kg, po. The note with it: in vivo. It is filed as ADME, organism-based. Details: dose 10 mg/kg, route oral. A digest of the protocol:
as §5

In series [11] the test system is Rattus norvegicus. Kind of series: Cmax in rat at 2 mg/kg, iv. It is filed as ADME, organism-based. Details: dose 2 mg/kg, route intravenous. The note with it: in vivo. An outline of the steps: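 Rats received sodium salts intravenously at 2 mg/kg in sterile water. Cmax is the maximum compound concentration detected in plasma, and terminal half-life was derived from the plasma concentration–time profile.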

The test system of series [12] is Rattus norvegicus. Kind of series: AUC (0 to t) in rat at 2 mg/kg, iv. It is filed as ADME, organism-based, Plasma. Details: dose 2 mg/kg, route intravenous. The note with it: in vivo.
The nature of series [13]: as §2. It is filed as ADME, organism-based. Details: dose 10 mg/kg, route intraperitoneal. As to conditions: in vivo. An outline of the steps: as §3

For the compound `O=C([O-])c1cc(-c2cccc(-c3ccc4c(c3)CN(C3CCCC3)C4=O)c2)ccc1Cl.[Na+]`, the maximum concentration (Cmax) with Rattus norvegicus [1] was found to be 0.4 µM; in the series with Rattus norvegicus [5], 2 µM. The time of peak concentration (Tmax) in the series with Rattus norvegicus [2] is reported as 30 min. Moreover, the values for the Vd in the series on Rattus norvegicus [3] and in the series with Rattus norvegicus [7] were 21.2 mL and 96.2 mL, respectively. Besides, the figures for the AUCt in the series on Rattus norvegicus [4] and in the series on Rattus norvegicus [6] were 3.23 µM·h and 2.67 µM·h, respectively.
Consider `O=C([O-])c1cc(-c2cccc(COc3ccc4c(c3)CN(C3CCCC3)C4=O)c2)ccc1O.[Na+]`, for which the figures for the concentration in the series on Brain and in the series with Plasma were 0.0071 µM and 0.21 µM, respectively. Further, the Cmax was determined as 1.6 µM with Rattus norvegicus [1] and 3.9 µM with Rattus norvegicus [11]. The Tmax in the series with Rattus norvegicus [2] amounted to 30 min. The compound further had a F with Rattus norvegicus [8] of 109.2%. The values for the Vd with Rattus norvegicus [9] and in the series on Rattus norvegicus [7] were 4.3 mL and 28 mL, respectively. Also, the BPR with Rattus norvegicus [10] is reported as 0.0335. Besides, the AUCt in the series on Rattus norvegicus [6] worked out at 7.1 µM·h; with Rattus norvegicus [12], 2.57 µM·h.
In the case of `COc1ccc(C(=O)[O-])cc1-c1cccc(COc2ccc3c(c2)CN(C2CCCC2)C3=O)c1.[Na+]`, the concentration turned out to be 0.18 µM in the series on Brain and 1.46 µM in the series with Plasma. Also, the Cmax with Rattus norvegicus [1] was 4 µM; with Rattus norvegicus [11], 5.6 µM. In addition, in the series with Rattus norvegicus [2], the Tmax amounted to 30 min. This compound also showed a F in the series with Rattus norvegicus [8] of 84.8%. The figures for the Vd in the series with Rattus norvegicus [9] and with Rattus norvegicus [7] were 4620 mL and 10875.2 mL, respectively. Moreover, in the series with Rattus norvegicus [10], the BPR is reported as 0.13. In addition, the AUCt with Rattus norvegicus [6] worked out at 12 µM·h; with Rattus norvegicus [12], 6.7 µM·h.
For the compound `O=C([O-])c1cc(-c2cccc(COc3ccc4c(=O)n(C5CC5)sc4c3)c2)ccc1Cl.[Na+]`, the concentration in the series with Brain came to 0.03 µM; in the series with Plasma, 0.8 µM. Also, the peak concentration (Cmax) in the series with Rattus norvegicus [1] was found to be 8.5 µM; in series [13] it was 9.6 µM. The Tmax in the series on Rattus norvegicus [2] was 60 min. For the same compound, the values for the Vd in the series with Rattus norvegicus [3] and in the series on Rattus norvegicus [7] were 2.4 mL and 4.1 mL, respectively. Further, the AUCt in the series with Rattus norvegicus [4] worked out at 25.8 µM·h; in the series on Rattus norvegicus [6] it was 61.5 µM·h. For the same compound, the BPR in the series on Rattus norvegicus [10] turned out to be 0.04.
As to `O=C([O-])c1cc(-c2cccc(COc3ccc4c(c3)CN(C3CCCC3)C4=O)c2)ccc1Cl.[Na+]`, the Cmax turned out to be 3 µM with Rattus norvegicus [1] and 28.2 µM in the series on Rattus norvegicus [11]. The compound also registered a F with Rattus norvegicus [8] of 71.4%. Further, the Vd in the series with Rattus norvegicus [9] worked out at 0.6 mL; in the series with Rattus norvegicus [7], 3 mL. The BPR in the series with Rattus norvegicus [10] stood at 0.039. The AUCt in the series with Rattus norvegicus [6] amounted to 42.5 µM·h; with Rattus norvegicus [12], 11.8 µM·h.
